Measurements reported in ChEMBL document CHEMBL3526063, “Metabolism and pharmacokinetics of JM6 in mice: JM6 is not a prodrug for Ro-61-8048” (Drug Metab Dispos, 2012).

Legend:
[1] = AUC(infinity) in C57BL/6N mouse at 0.05 mg/kg, po administered via gavage by LC-MS/MS analysis; type: ADME, organism-based; design: time infinity, dose 0.05 mg/kg, route oral; conditions: plasma
In short: (§1)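 Male C57BL/6N mice were dosed by oral gavage at 10 mL/kg with a fine suspension in 10% hydroxypropyl-β-cyclodextrin in 50 mM phosphate buffer, pH 7. Plasma was taken at non-serial time points (n=3 per time point), extracted with 0.1% formic acid in acetonitrile containing diclofenac as internal standard, and quantified by UPLC-MS/MS. Composite non-compartmental parameters came from mean concentrations; AUClast by linear trapezoid, kel from at least three terminal points.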

Mus musculus [2] = test: Dose normalised AUC in C57BL/6N mouse at 0.05 mg/kg, po administered via gavage by LC-MS/MS analysis; type: ADME, organism-based; design: dose 0.05 mg/kg, route oral; conditions: in vivo; in short: as §1
[3] = Cmax in C57BL/6N mouse at 0.05 mg/kg, po administered via gavage by LC-MS/MS analysis; type: ADME, organism-based; design: dose 0.05 mg/kg, route oral; conditions: in vivo; in short: as §1
[4] = Metabolic stability in mouse liver microsomes assessed as intrinsic clearance at 5 uM after 5 to 40 mins by LC-MS/MS analysis; type: ADME; conditions: read-out: CLH
[5] = Plasma protein binding in mouse at 5 and 20 uM for 6 hrs by LC-MS/MS analysis; type: ADME, cell-free; conditions: read-out: PPB
In short: (§2)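 Equilibrium dialysis: plasma fortified in triplicate (5 and 20 µM rat and mouse; 10 µM human) on donor side, PBS on receiver side; 37°C, 200 rpm, 6 h; both sides by LC-MS/MS.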

[6] = Plasma protein binding in human at 10 uM for 6 hrs by LC-MS/MS analysis; type: ADME, cell-free; conditions: read-out: PPB; in short: as §2
[7] = biological target: Kynurenine 3-monooxygenase (Mus musculus, UniProt Q91WN4); test: Inhibition of C57BL/6J mouse KMO assessed as 3-hydroxykynurenine formation preincubated for 5 mins using 100 uM kynurenine as substrate by LC-MS/MS analysis in presence of 3 mg/ml plasma protein
Chain of Kynurenine 3-monooxygenase (Q91WN4 whole entry): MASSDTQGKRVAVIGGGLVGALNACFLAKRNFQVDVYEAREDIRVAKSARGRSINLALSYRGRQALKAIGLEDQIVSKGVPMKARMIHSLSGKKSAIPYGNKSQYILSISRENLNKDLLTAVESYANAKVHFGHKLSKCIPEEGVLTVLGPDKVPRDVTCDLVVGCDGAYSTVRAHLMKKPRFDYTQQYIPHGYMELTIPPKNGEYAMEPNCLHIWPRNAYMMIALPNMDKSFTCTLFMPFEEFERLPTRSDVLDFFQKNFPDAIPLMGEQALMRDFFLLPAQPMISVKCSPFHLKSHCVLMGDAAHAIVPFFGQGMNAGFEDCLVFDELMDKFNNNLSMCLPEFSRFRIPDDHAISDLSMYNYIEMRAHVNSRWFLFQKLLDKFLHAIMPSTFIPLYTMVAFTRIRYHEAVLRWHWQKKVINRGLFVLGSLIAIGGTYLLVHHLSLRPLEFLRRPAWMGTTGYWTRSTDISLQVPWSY
In short: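 Liver mitochondrial KMO (mouse C57 BL/6J or human), 0.3 mg protein/mL in 100 mM potassium phosphate pH 7.4, 200 µM NADPH, NADPH-regenerating system, plus 3 mg/mL plasma protein. Compound pre-incubated 5 min at 25°C; 100 µM kynurenine started reaction for 40 min (mouse) or 60 min (human); TCA stop; 3-hydroxykynurenine by LC-MS/MS. IC50 from 8-point 3-fold series, triplicates, n≥2.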

[8] = Cmax in R6/2 mouse at 7.5 mg/kg/day, po; type: ADME, organism-based; design: dose 7.5 mg/kg/day, route oral; conditions: in vivo
Mus musculus [9] = test: Dose normalised AUC in C57BL/6N mouse at 5 mg/kg, iv administered as single dose by LC-MS/MS analysis; type: ADME, organism-based; design: dose 5 mg/kg, route intravenous; conditions: in vivo
In short: (§3)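 Single intravenous bolus of 5 mg/kg to male C57BL/6N mice, given as a filtered 1 mg/mL solution in DMSO:PEG400:water 10:50:40 (v/v). Plasma was extracted in acidified acetonitrile with diclofenac as internal standard and analysed by UPLC-MS/MS. Non-compartmental analysis used mean concentrations (n=3 per time point), with C0 back-extrapolated from the first two samples. AUCinf = AUClast + Ct/kel.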

[10] = Plasma clearance in C57BL/6N mouse at 5 mg/kg, iv administered as single dose by LC-MS/MS analysis; type: ADME, organism-based; design: dose 5 mg/kg, route intravenous
In short: (§4)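 Male C57BL/6N mice given 5 mg/kg iv bolus as 1 mg/mL filtered solution in DMSO:PEG400:water 10:50:40. Plasma extracted with acidified acetonitrile (diclofenac IS), analysed by LC-MS/MS. Composite non-compartmental parameters from mean concentrations (n=3 per time point); C0 back-extrapolated from first two points; kel from at least last three concentrations.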

[11] = Volume of distribution at steady state in C57BL/6N mouse at 5 mg/kg, iv administered as single dose by LC-MS/MS analysis; type: ADME, organism-based; design: dose 5 mg/kg, route intravenous; conditions: in vivo, read-out: Vdss; in short: as §4
[12] = Half life in C57BL/6N mouse at 5 mg/kg, iv administered as single dose by LC-MS/MS analysis; type: ADME, organism-based; design: dose 5 mg/kg, route intravenous; conditions: in vivo; in short: as §3
Mus musculus [13] = test: Dose normalised Cmax in C57BL/6N mouse at 10 mg/kg, po administered via gavage containing <0.4% Ro-61-8048 by LC-MS/MS analysis; type: ADME, organism-based; design: dose 10 mg/kg, route oral; conditions: in vivo; in short: as §1
Mus musculus [14] = test: Tmax in C57BL/6N mouse at 10 mg/kg, po administered via gavage containing <0.4% Ro-61-8048 by LC-MS/MS analysis; type: ADME, organism-based; design: dose 10 mg/kg, route oral; conditions: in vivo
In short: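 Male C57BL/6N mice dosed by oral gavage (10 mL/kg) as fine suspensions in 10% hydroxypropyl-β-cyclodextrin in 50 mM phosphate buffer pH 7; dose formulations verified by LC-MS/MS. Plasma analysed by LC-MS/MS; composite non-compartmental parameters from mean concentrations (n=3 per time point), C0 set to zero. %F = dose-normalised po AUCinf over dose-normalised iv AUCinf, only within linear range.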

Mus musculus [15] = test: Half life in C57BL/6N mouse at 10 mg/kg, po administered via gavage containing <0.4% Ro-61-8048 by LC-MS/MS analysis; type: ADME, organism-based; design: dose 10 mg/kg, route oral; conditions: in vivo; in short: as §1
[16] = Metabolic stability in mouse blood assessed as half life at 5 uM by LC-MS/MS analysis; type: ADME, tissue-based
[17] = AUC(infinity) in C57BL/6N mouse at 5 mg/kg, iv administered as single dose containing <0.4% Ro-61-8048 by LC-MS/MS analysis; type: ADME, organism-based; design: time infinity, dose 5 mg/kg, route intravenous; conditions: plasma; in short: as §3
Mus musculus [18] = test: Dose normalised AUC in C57BL/6N mouse at 5 mg/kg, iv administered as single dose containing <0.4% Ro-61-8048 by LC-MS/MS analysis; type: ADME, organism-based; design: dose 5 mg/kg, route intravenous; conditions: in vivo; in short: as §3
[19] = Plasma clearance in C57BL/6N mouse at 5 mg/kg, iv administered as single dose containing <0.4% Ro-61-8048 by LC-MS/MS analysis; type: ADME, organism-based; design: dose 5 mg/kg, route intravenous
In short: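 Male C57BL/6N mice given 5 mg/kg iv bolus (1 mg/mL, DMSO:PEG400:water 10:50:40, filtered); dosed material carried Ro-61-8048 as impurity, which was also quantified in plasma. LC-MS/MS after acetonitrile/formic acid extraction; composite non-compartmental analysis of mean concentrations (n=3 per time point), C0 back-extrapolated, kel from ≥3 terminal points.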

[20] = Half life in C57BL/6N mouse at 5 mg/kg, iv administered as single dose containing <0.4% Ro-61-8048 by LC-MS/MS analysis; type: ADME, organism-based; design: dose 5 mg/kg, route intravenous; conditions: in vivo; in short: as §3
Mus musculus [21] = test: AUC(infinity) in C57BL/6N mouse at 10 mg/kg, po administered via gavage containing <0.4% Ro-61-8048 by LC-MS/MS analysis; type: ADME, organism-based, Plasma; design: time infinity, dose 10 mg/kg, route oral; conditions: in vivo; in short: as §1
Mus musculus [22] = test: Dose normalised AUC in C57BL/6N mouse at 10 mg/kg, po administered via gavage containing <0.4% Ro-61-8048 by LC-MS/MS analysis; type: ADME, organism-based; design: dose 10 mg/kg, route oral; conditions: in vivo; in short: as §1

Q: With `COc1ccc(S(=O)(=O)Nc2nc(-c3cccc([N+](=O)[O-])c3)cs2)cc1OC` as the molecule, how does the AUC(0-inf) [1] read?
A: The AUC(0-inf) was 4.5 µM·h.

Q: And the AUC/dose (Mus musculus [2])?
A: The AUC/dose was 90000 nM·kg·h/mg.

Q: And the Cmax [3]?
A: The Cmax was 550 nM.

Q: What about the microsomal CLint at 5 µM [4] of the same molecule?
A: Its microsomal CLint at 5 µM is under 29 µL/min/mg.

Q: What about the fraction unbound at 6 h [5] of the same molecule?
A: Its fraction unbound at 6 h is under 0.01.

Q: What about the fraction unbound at 6 h, 10 µM [6] of the same molecule?
A: Its fraction unbound at 6 h, 10 µM is under 0.01.

Q: What about the IC50 [7] of the same molecule?
A: Its IC50 is at least 12 µM.

Q: What about the Cmax [8] of the same molecule?
A: The Cmax was 280 nM.

Q: And the AUC/dose (Mus musculus [9])?
A: The AUC/dose was 130000 nM·kg·h/mg.

Q: And the clearance [10]?
A: Its clearance is 0.3 mL/min/kg.

Q: What about the Vd [11] of the same molecule?
A: The Vd was 0.15 L/kg.

Q: What about the half-life [12] of the same molecule?
A: Its half-life is 6.5 h.

Q: For `COc1ccc(S(=O)(=O)Nc2nc(-c3cccc([N+](=O)[O-])c3)c(CN3CCCCC3)s2)cc1OC`, which Cmax/dose (Mus musculus [13]) is on record?
A: The Cmax/dose was 110 nM.

Q: And the Tmax (Mus musculus [14])?
A: The Tmax was 0.5 h.

Q: What about the t1/2 (Mus musculus [15]) of the same molecule?
A: The t1/2 was 1.1 h.

Q: What about the half-life at 5 µM [16] of the same molecule?
A: Its half-life at 5 µM is over 2.5 h.

Q: And the AUC(0-inf) [17]?
A: The AUC(0-inf) was 5.2 µM·h.

Q: And the AUC/dose (Mus musculus [18])?
A: Its AUC/dose is 1000 nM·kg·h/mg.

Q: What about the clearance [19] of the same molecule?
A: The clearance was 31.7 mL/min/kg.

Q: What about the half-life [20] of the same molecule?
A: The half-life was 0.72 h.

Q: And the AUC (Mus musculus [21])?
A: Its AUC is 1.1 µM·h.

Q: And the AUC/dose (Mus musculus [22])?
A: Its AUC/dose is 110 nM·kg·h/mg.
